# “And” between values parts separate entries of the source, which are not always exact repeats. Equal entries are not always repeated.
# Experiments:
# [1] = system: Mus musculus; test: Percent increase in life span at dose 65 mg/kg/day in 7 mice implanted with P388 leukemia cell line for 1,8,15 schedule day in Exp-2; type: functional
# Outline: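 Female DBA2 mice inoculated iv on day 0 with 10^5 P388 cells; iv dosing of sulfate salts in physiological saline on day 1 only or on days 1, 8 and 15. %ILS from all deaths and survivors as (T/C × 100) − 100, maximal MST 60 days; survivors scored on day 60.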
# [2] = system: Mus musculus; test: Number of survivors of DBA2 mice on 60th day after inoculation with L1210 leukemia cell line intravenously at a dose of 55 mg/kg/day; 0/10; type: functional; conditions: route intravenous
# [3] = system: Mus musculus; test: Percent increase in life span at dose 60 mg/kg/day in 10 mice implanted with P388 leukemia cell line for 1st schedule day; type: functional
# [4] = system: Mus musculus; test: Number of survivors on 30th day at dose 55 mg/kg/day in 10 mice implanted with P388 leukemia cell line; 7/10; type: functional
# [5] = system: Mus musculus; test: Percent increase in life span at dose 50 mg/kg/day in 10 mice implanted with P388 leukemia cell line; type: functional
# Outline: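 Female DBA2 mice inoculated iv on day 0 with 10^4 P388 cells; single iv treatment on day 1 with drug as sulfate salt in physiological saline. Survival followed; %ILS from all deaths and survivors as (T/C × 100) − 100, maximal MST 30 days; survivors counted on days 30 and 60. Most experiments confirmed three times.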
# [6] = system: Mus musculus; test: Percent increase in life span at dose 58 mg/kg/day in 10 mice implanted with P388 leukemia cell line; type: functional
# [7] = system: Mus musculus; test: Number of survivors on 60th day at dose 20 mg/kg/day in 10 mice implanted with P388 leukemia cell line; 0/10; type: functional
# [8] = system: Mus musculus; test: Number of survivors on 30th day at dose 65 mg/kg/day in 10 mice implanted with P388 leukemia cell line; 7/9; type: functional
# [9] = system: Mus musculus; test: Number of survivors of DBA2 mice on 60th day after inoculation with L1210 leukemia cell line intravenously at a dose of 70 mg/kg/day; 0/10; type: functional; conditions: route intravenous
# [10] = system: Mus musculus; test: Number of survivors on 60th day at dose 55 mg/kg/day in 10 mice implanted with P388 leukemia cell line for 1st scheduled day; 6/10; type: functional
# [11] = system: Mus musculus; test: Number of survivors on 30th day at dose 20 mg/kg/day in 10 mice implanted with P388 leukemia cell line; 0/10; type: functional
# [12] = system: Mus musculus; test: Number of survivors on 60th day at dose 65 mg/kg/day in 7 mice implanted with P388 leukemia cell line for 1,8,15 scheduled days in Exp-2; 0/10; type: functional
# [13] = system: Mus musculus; test: Percent increase in life span at dose 7 mg/kg/day in 9 mice implanted with P388 leukemia cell line for 1st schedule day; type: functional
# [14] = system: Mus musculus; test: Number of survivors on 30th day at dose 8 mg/kg/day in 10 mice implanted with P388 leukemia cell line; 8/10; type: functional
# [15] = system: Mus musculus; test: Number of survivors on 30th day at dose 7 mg/kg/day in 10 mice implanted with P388 leukemia cell line; 2/10; type: functional
# [16] = system: Mus musculus; test: Number of survivors on 60th day at dose 6 mg/kg/day in 9 mice implanted with P388 leukemia cell line; 0/10; type: functional
# [17] = system: Mus musculus; test: Number of survivors of DBA2 mice on 30th day after inoculation with L1210 leukemia cell line intravenously at a dose of 10 mg/kg/day; 0/10; type: functional; conditions: route intravenous
# [18] = system: Mus musculus; test: Number of survivors on 60th day at dose 6 mg/kg/day in 7 mice implanted with P388 leukemia cell line for 1,8.15 scheduled days from Exp-2; 0/10; type: functional
# [19] = system: Mus musculus; test: Percent increase in life span at dose 10 mg/kg/day in 7 mice implanted with P388 leukemia cell line for 1,8,15 schedule days; type: functional
# [20] = system: Mus musculus; test: Number of survivors on 30th day at dose 6 mg/kg/day in 10 mice implanted with P388 leukemia cell line; 1/10; type: functional
# [21] = system: Mus musculus; test: Number of survivors on 60th day at dose 4 mg/kg/day in 10 mice implanted with P388 leukemia cell line; 2/10; type: functional
# [22] = system: Mus musculus; test: Number of survivors on 30th day at dose 8 mg/kg/day in 9 mice implanted with P388 leukemia cell line; 0 /9; type: functional
# [23] = system: Mus musculus; test: Number of survivors on 60th day at dose 4 mg/kg/day in 7 mice implanted with P388 leukemia cell line for 1,8,15 acheduled days form Exp-1; 0/10; type: functional
# [24] = system: Mus musculus; test: Number of survivors on 30th day at dose 4 mg/kg/day in 10 mice implanted with P388 leukemia cell line; 0 /10; type: functional
# [25] = system: Mus musculus; test: Number of survivors on 30th day at dose 6 mg/kg/day in 10 mice implanted with P388 leukemia cell line; 0 /10; type: functional
# [26] = system: Mus musculus; test: Percent increase in life span of DBA2 mice after inoculation with L1210 leukemia intravenously at a dose of 5.5 mg/kg per day; type: functional; conditions: route intravenous
# [27] = system: Mus musculus; test: Number of survivors of DBA2 mice on 30th day after inoculation with L1210 leukemia cell line intravenously at a dose of 6.5 mg/kg/day; 0/10; type: functional; conditions: route intravenous
# [28] = system: Mus musculus; test: Percent increase in life span of DBA2 mice after inoculation with L1210 leukemia intravenously at a dose of 6.5 mg/kg per day; type: functional; conditions: route intravenous
# [29] = system: Mus musculus; test: Number of survivors of DBA2 mice on 30th day after inoculation with L1210 leukemia cell line intravenously at a dose of 1 mg/kg/day; 0/10; type: functional; conditions: route intravenous
# [30] = system: Mus musculus; test: Percent increase in life span at dose 1.5 mg/kg/day in 10 mice implanted with P388 leukemia cell line; type: functional
# [31] = system: Mus musculus; test: Percent increase in life span of BDF1 mice after inoculation with P388 leukemia intraperitoneally at a dose of 2.7 mg/kg per day; conditions: P388, ip
# [32] = system: Mus musculus; test: Percent increase in life span of DBA2 mice after inoculation with L1210 leukemia intravenously at a dose of 1.5 mg/kg per day; type: functional; conditions: route intravenous
# [33] = system: Mus musculus; test: Number of survivors on 60th day at dose 0.5 mg/kg/day in 10 mice implanted with P388 leukemia cell line; 0/10; type: functional
# [34] = Acute iv toxicity against Swiss strain of 100 mice after 8 doses of injection; type: organism-based; conditions: mouse, in vivo
# [35] = system: Mus musculus; test: Percent increase in life span at dose 2.5 mg/kg/day in 10 mice implanted with P388 leukemia cell line for 1st scheduled day; type: functional
# [36] = system: Mus musculus; test: Number of survivors on 30th day at dose 3 mg/kg/day in 9 mice implanted with P388 leukemia cell line; 0/10; type: functional
# [37] = system: Mus musculus; test: Number of survivors on 30th day at dose 3 mg/kg/day in 10 mice implanted with P388 leukemia cell line; 0/9; type: functional
# [38] = system: Mus musculus; test: Percent increase in life span at dose 2.5 mg/kg/day in 10 mice implanted with P388 leukemia cell line; type: functional
# [39] = system: Mus musculus; test: Percent increase in life span of BDF1 mice after inoculation with P388 leukemia cells intraperitoneally at a dose of 0.30 mg/kg per day for 1-9 scheduled days; conditions: P388, ip
# [40] = system: Mus musculus; test: Percent increase in life span at dose 2 mg/kg/day in 7 mice implanted with P388 leukemia cell line for 1,8,15 scheduled days; type: functional
compound,measurement,setting,value
CCOC(=O)[C@H](Cc1c[nH]c2ccccc12)NC(=O)[C@@]1(O)[C@H](O)[C@]2(CC)C=CCN3CC[C@@]4(c5cc([C@@]6(C(=O)OC)C[C@H]7C[N@](CCc8c6[nH]c6ccccc86)C[C@](O)(CC)C7)c(OC)cc5N(C)[C@@]14C)[C@@H]32,ILS,[1],40% and 108%
same,Survivors,[2],0
same,ILS at 60 mg/kg/day,[3],> 224%
same,Survivors,[4],7
same,ILS at 50 mg/kg/day,[5],> 161%
same,ILS at 58 mg/kg/day,[6],122%
same,Survivors,[7],0
same,Survivors,[8],7
same,Survivors,[9],0
same,Survivors,[10],6
same,Survivors,[11],0
same,Survivors,[12],0
CCOC(=O)[C@@H](NC(=O)[C@@]1(O)[C@H](O)[C@]2(CC)C=CCN3CC[C@@]4(c5cc([C@@]6(C(=O)OC)C[C@H]7C[N@](CCc8c6[nH]c6ccccc86)C[C@](O)(CC)C7)c(OC)cc5N(C)[C@@]14C)[C@@H]32)[C@@H](C)CC,ILS at 7 mg/kg/day,[13],37%
same,Survivors,[14],8
same,Survivors,[15],2
same,Survivors,[16],0
same,Survivors,[17],0
same,Survivors,[18],0
same,ILS at 10 mg/kg/day,[19],41%
same,Survivors,[20],1
CC[C@]1(O)C[C@@H]2CN(CCc3c([nH]c4ccccc34)[C@@](C(=O)OC)(c3cc4c(cc3OC)N(C)[C@H]3[C@@](O)(C(=O)OC)[C@H](OC(C)=O)[C@]5(CC)C=CCN6CC[C@]43[C@@H]65)C2)C1 [VINBLASTINE],Survivors,[21],2
same,Survivors,[22],0
same,Survivors,[23],0
same,Survivors,[24],0
same,Survivors,[25],0
CC[C@]1(O)C[C@H]2CN(CCc3c([nH]c4ccccc34)[C@@](C(=O)OC)(c3cc4c(cc3OC)N(C=O)[C@H]3[C@@](O)(C(=O)OC)[C@H](OC(C)=O)[C@]5(CC)C=CCN6CC[C@]43[C@@H]65)C2)C1 [VINCRISTINE],ILS at 5.5 mg/kg/day,[26],26.6%
same,Survivors,[27],0
same,ILS at 6.5 mg/kg/day,[28],-37%
same,Survivors,[29],0
same,ILS at 1.5 mg/kg/day,[30],20.8%
same,ILS at 2.7 mg/kg/day,[31],64%
same,ILS at 1.5 mg/kg/day,[32],12%
same,Survivors,[33],0
CC[C@]1(O)C[C@@H]2CN(CCc3c([nH]c4ccccc34)[C@@](C(=O)OC)(c3cc4c(cc3OC)N(C)[C@H]3[C@@](O)(C(N)=O)[C@H](O)[C@]5(CC)C=CCN6CC[C@]43[C@@H]65)C2)C1 [VINDESINE],LD50,[34],13.8 mg/kg
same,ILS at 2.5 mg/kg/day,[35],32%
same,Survivors,[36],0
same,Survivors,[37],0
same,ILS at 2.5 mg/kg/day,[38],19%
same,ILS at 0.3 mg/kg/day,[39],95%
same,ILS at 2 mg/kg/day,[40],31%

# From ChEMBL document CHEMBL1122917, “Vinblastin-23-oyl amino acid derivatives: chemistry, physicochemical data, toxicity, and antitumor activities against P388 and L1210 leukemias” (J Med Chem, 1985)
